The values that follow come from PubChem BioAssay AID504383 (The Scripps Research Institute Molecular Screening Center, 2011).

About 1,200 (48%) of roughly 2,500 compounds were called active.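 The calls were made as follows: active = mean activation above the low control average plus 3 SD, as set in the primary screen (cut at about 12% in these data); inactive = the rest.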 The set was probably picked from earlier hits. Some of the results follow.

The experiment deals with Troponin I, cardiac muscle (Homo sapiens) + Troponin T, cardiac muscle (Homo sapiens) + Troponin C, slow skeletal and cardiac muscles (Homo sapiens) (UniProt P19429+P45379+P63316). In words: calcium sensitizers of cardiac thin filaments – biochemical, IANBD-TnC fluorescence, triplicate, confirmation (AID 504383).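 Also: 0% = DMSO at 0.472 mM calcium and 100% = DMSO at 2.9 mM calcium.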 The settings on record: IANBD-labeled cardiac RTF, Ca2+ sensitivity fluorescence; at 7.2 µM; active compounds read high; scaled from EC20 to saturating calcium; tested at EC20 calcium, 0.472 mM. In short, it runs like this:
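Assay system: labelled regulated thin filament protein complex; schedule: 15 min compound incubation with filaments at 25 °C; benchmarks: low control EC20 calcium, high control EC100 calcium; reagent: Ca2+ 0.472 mM, EC20 level; doses: one dose, 7.2 µM nominal; evaluation: fluorescence gain scaled between EC20 and EC100 calcium controls; signal: filament fluorescence intensity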
As for `COc1cc(C2C=C(c3cccs3)Nc3ncnn32)cc(OC)c1OC` (stereo not given), the activation was 12.2% (active). Then `CCC(Oc1cc(Cl)ccc1Cl)C(=O)NNC(=O)CCC(=O)O` (stereo not given), with 12.2% (active); and `CCOC(=O)c1c(C#N)c(SCC(=O)Nc2ccc(OC)cc2)nc2c1CN(CC)CC2`, with 78.6% (active).

Turning to `COc1ccc(N=Nc2nc3ccc(Br)cc3n2C)cc1`, the activation was 10.6% (inactive). The figure for `COc1ccc(S(=O)(=O)N2CCC(C(=O)NC(C)CCc3ccccc3)CC2)cc1` (stereo not given) is 11.2% (inactive); for `O=S(=O)(c1ccc(F)cc1)N1CN(Cc2ccco2)c2nc3ccccc3nc21` it is 19% (active); for `COc1ccc(Cc2n[nH]c(=O)c3ccccc23)cc1OC` it is 5.9% (inactive). The figure for `C#CCSc1nc2[nH]ncc2c(=O)[nH]1` is 5.4% (inactive); for `CNc1c2cccc(C)c2nc2c(C(=O)NCCN(C)C)cccc12` it is 0.42% (inactive); for `C/C(=C\C=C(C#N)C#N)c1cc(C#N)c(N)o1` it is 16.3% (active). Then `Cc1ccc(-c2nc3sc(C#N)c(N)n3c(=O)c2C#N)cc1`, with 6.97% (inactive).

Turning to `COc1ccc(O)c(/C=N/c2nc3ccccc3n2C)c1`, the activation was 10.8% (inactive). Then `CCOc1cc(C#N)ccc1OCC(=O)N1CCc2ccccc2C1`, with 12.3% (active); and `N=C1c2ccccc2CN1c1ccc(S(=O)(=O)N2CCCCC2)cc1`, with 49.2% (active); and `COc1ccccc1CNc1cc(C)ccc1C`, with 1250% (active).

With `O=C(CN1CCN(c2ccccc2F)CC1)NCc1ccc(Cl)cc1`, the activation is 13% (active). The figure for `CN1CCc2c(sc3nc(SCC(N)=O)n(-c4ccccc4)c(=O)c23)C1` is 3.18% (inactive); for `O=C1S/C(=C/c2ccc(N3CCOCC3)o2)C(=O)N1Cc1ccc(F)cc1` it is 54.8% (active).

As for `CC(=O)NN1C(=O)/C(=C\c2ccc(O)cc2)SC1=S`, the activation was 12.5% (active). As for `O=C(NCc1cccc(C(F)(F)F)c1)c1cccc2c1C(=O)c1ccc(N3CCC(Cc4ccccc4)CC3)cc1S2(=O)=O`, the activation is 8.69% (inactive). Then `FC(F)(F)c1cccc(-c2nc(COc3ccc(Cl)cc3Cl)no2)c1`, with 5570% (active); and `CN(C(=O)C1CCC1C(=O)O)c1nc(-c2ccc(Cl)s2)cs1` (stereo not given), with 176% (active). As for `O=C(Oc1ccc2ccc(=O)oc2c1)c1cccs1`, the activation is 1.63% (inactive).

In the case of `CC(=O)c1nnn(-c2nc(N3CCCC3)nc(N(c3ccccc3)c3ccccc3)n2)c1C`, the activation was 5.27% (inactive).

For the compound `CN(CC(=O)N1CCN(c2ncccn2)CC1)S(=O)(=O)c1ccc(Cl)cc1`, the activation was 4.61% (inactive). The figure for `Cc1ccc2c(C(=O)CN3CCC(C(N)=O)CC3)c(C)[nH]c2c1` is 16.3% (active); for `CC(=O)Nc1ccccc1` it is 6.06% (inactive). Then `CCN1/C(=C/c2ccc3cc(C)ccc3[n+]2CC)Sc2ccccc21`, with 68.1% (active). The figure for `N#Cc1ccc(S(=O)(=O)NC2CCCCNC2=O)cc1` (stereo not given) is 93.6% (active).

Take `CC1CCCCN1C(=O)Cn1nnc(-c2cccnc2)n1` (stereo not given): the activation was 5.92% (inactive). The figure for `CSc1c(CC(=O)NCCO)n(C)c2ccccc12` is 23.2% (active); for `COc1cc([N+](=O)[O-])ccc1NC(=O)COC(=O)c1n[nH]c2ccccc12` it is 6.72% (inactive). As for `CCCCCOc1ccc(CN2CCOCC2)cc1Cl`, the activation is 74.8% (active). The figure for `O=C1c2ccccc2-c2c1cccc2C(=O)N1CCCCCC1` is 9.57% (inactive); for `CN1CCC/C1=C1/C(=O)N(c2ccccc2)N=C1NC(=O)Nc1cccc(Cl)c1` it is -1.33% (inactive). Regarding `O=C(COC(=O)c1ccc(S(=O)(=O)N2CCCC2)cc1)NCc1ccco1`, the activation was 11.6% (active).

With `Cn1c(=O)c2cc(NCc3ccccc3)nnc2n(C)c1=O`, the activation is 13.9% (active). The figure for `CC(=O)Nc1ccc(S(=O)(=O)N2CCN3CCCC3C2)cc1` (stereo not given) is 6.53% (inactive); for `Cc1cc(C)c(NC(=S)N(C)C)c(C)c1` it is 42.1% (active). The figure for `O=C1CCC[C@@H]2C[C@@]3(C[C@@H]4CCN1[C@H]24)Nc1cc([N+](=O)[O-])ccc1NC3=NC1CCCCC1` is 41.2% (active); for `COc1ccccc1/C=C/C=C1\Oc2c(ccc(O)c2CN(C)C)C1=O` it is 24.3% (active). Then `Cc1nnc(N2CCOCC2)c2nn(-c3cccc(Cl)c3)c(C)c12`, with 4.95% (inactive).

Turning to `C=CCOc1ccc(C2C(C(=O)c3cccs3)=C(O)C(=O)N2c2nnc(C)s2)cc1` (stereo not given), the activation was 15.5% (active). For the compound `CCN(CC)C1=CC2=CC(=C(C#N)C#N)CCC2CC1` (stereo not given), the activation was 1.65% (inactive). For `Cc1cccc(NC(=O)CN2C(=O)N/C(=C/c3ccc(C)s3)C2=O)c1`, the activation was 12.8% (active). The figure for `CCC1(c2ccccc2)NC(=O)N(CC(=O)Nc2ccc(OC)nc2)C1=O` (stereo not given) is 11% (inactive).

In the case of `Cc1cc(N2CCCC2)ccc1/C=C1\NC(=S)N(C)C1=O`, the activation was 11.3% (inactive).

As to `N#C/C(=C\c1ccc(Sc2ccc(Cl)cc2)o1)c1nc2ccccc2[nH]1`, the activation was 7.23% (inactive). For `CCN(CC)c1ccc(/C=C(\C#N)C(=O)c2ccc(Br)cc2)cc1`, the activation was 3.52% (inactive).

Turning to `CCc1ccc(C2C(C#N)=C(N)SC(N)=C2C#N)s1`, the activation was 9.19% (inactive). On to `O=C(CCCN1C(=O)c2ccccc2C1=O)Nc1ccc(S(=O)(=O)N2CCCCC2)cc1`, for which the activation is 4.61% (inactive). The figure for `Cc1cccc(N=Nc2c(O)[nH]c3ccc(F)cc23)c1` is 7.58% (inactive). The figure for `CCOc1ccccc1N1CCN(CC(=O)c2c(N)n(C)c(=O)n(C)c2=O)CC1` is 14.9% (active); for `Cc1ccc(NC(=O)COC(=O)/C=C/c2c(C)nn(-c3ccc(F)cc3)c2Cl)cc1F` it is 8% (inactive).

As to `CN(C)c1ccc(/C=C(\C#N)C(=O)c2ccccc2)cc1`, the activation was 9.54% (inactive).

As for `COc1cccc(C2C=C(c3ccc(Br)s3)Nc3ncnn32)c1OC` (stereo not given), the activation is 5.02% (inactive). Then `CC1CCN(S(=O)(=O)c2ccc(N=NC3=C(O)CC(C)(C)CC3=O)cc2)CC1`, with 11.9% (active); and `CCOC(=O)c1c(NC(=O)CSc2nc3cc(Cl)ccc3c(=O)n2Cc2ccco2)sc(C(=O)N(C)C)c1C`, with 9.02% (inactive).

On to `C[C@H](CO)N1C[C@H](C)[C@@H](CN(C)Cc2ccncc2)Oc2c(NS(=O)(=O)c3ccc(F)cc3)cccc2C1=O`, for which the activation is 10.3% (inactive). For `CCOC(=O)c1cc(-c2ccc(F)cc2)n(CCC(=O)NC2CCN(Cc3ccccc3)CC2)c1C`, the activation is 10.5% (inactive). As for `Cc1noc(NS(=O)(=O)c2ccc(NC(=O)CSc3nc4c(cc3C#N)CCC4)cc2)c1C`, the activation was 12.5% (active). As for `CC(=O)Oc1ccc2c(c1)Oc1cc(OC(C)=O)ccc1C21OC(=O)c2ccccc21`, the activation was 49.7% (active). Then `Cn1c(C(=O)NCCCN2CCCCCC2)cc2c(=O)n(C)c3ccccc3c21`, with 18.9% (active). The figure for `CN(C)c1ccc(/C=C/c2nc3ccccc3c(=O)n2-c2ccc(C(=O)O)cc2)cc1` is 2.26% (inactive); for `COC(=O)c1cc(N2CCN(C)CC2)nc2ccccc12` it is 9.59% (inactive); for `CCOC(=O)N1CCC(Nc2cccc(SC)c2)CC1` it is 246% (active). The figure for `O=C(O)c1ccc(O)c(O)c1` is 7.5% (inactive); for `CC1=CC2=NC(=O)/C(=C\c3ccc(-c4cccc(Cl)c4)o3)C(=N)N2O1` it is 101% (active); for `Cc1cc2oc3ccc(NCCCn4ccnc4)cc3c(=O)c2cc1C` it is 1.5% (inactive). On to `COc1ccc(/C=N/NC(=O)Cn2c(Cc3ccc(OC)c(OC)c3)nc3ccccc32)cc1`, for which the activation was 15% (active). Then `Cc1ccc(N2C(=O)C3C(C(=O)c4ccccc4)=NN(c4ccccc4)C3C2=O)cc1` (stereo not given), with 29.5% (active). The figure for `CCN(CC)CCN1C(=O)c2cccc3cc(N)cc(c23)C1=O` is 128% (active); for `COCCNC(=O)CSc1nc(N)c(NC(=O)c2ccccc2F)c(=O)[nH]1` it is 11.4% (inactive); for `COC(=O)[C@H](Cc1ccccc1)NC(=O)Nc1ccc(OC)cc1` it is 4.56% (inactive). Then `COc1ccc(-c2nnc(-c3cccnc3)o2)cc1`, with 48.2% (active); and `COc1ccc2nc(C)cc(NCc3ccc(F)cc3)c2c1`, with 10.7% (inactive); and `COc1ccc(C2C(C(C)=O)=C(C)N=c3s/c(=C\c4cc(C)n(C)c4C)c(=O)n32)c(OC)c1` (stereo not given), with 15% (active).

Turning to `O=C(Nc1ccc(Br)cc1)c1ccc(Br)c(S(=O)(=O)Nc2cccnc2)c1`, the activation was 22.2% (active).

In the case of `COc1cccc(C(=O)NC2CC3CCCC(C2)N3CC(=O)Nc2ccc(N(C)C)cc2)c1` (stereo not given), the activation was 21.3% (active). The figure for `CC(OC(=O)/C(C#N)=C/c1ccc(N(C)C)cc1)C(=O)N(C)Cc1ccccc1` (stereo not given) is 18.4% (active); for `C=CCNc1nc2c(c(=O)[nH]c(=O)n2C)n1CCCc1ccccc1` it is 9.95% (inactive). In the case of `COCCN1C(=O)/C(=C/c2ccc(N3CCCC3)cc2C)SC1=S`, the activation was 0.91% (inactive).

In the case of `CC(=O)Oc1ccc(N2C(=O)C3C(C2=O)C(C(=O)c2ccc(Cl)cc2)N2CCCC32)cc1` (stereo not given), the activation is 77.4% (active). The figure for `Cc1cccc(NC(=S)Nc2ccc(N3CCOCC3)cc2)c1C` is 5.72% (inactive). Then `COc1ccc(N=C(N)N=C(N)N)c(OC)c1`, with 7.88% (inactive); and `CC(=O)c1nnn(-c2cccc(C#N)c2)c1C`, with 1.86% (inactive); and `Cc1cc[n+](-c2[nH]c(=O)sc2/C=N/NC([S-])=Nc2ccccc2)cc1`, with 18.3% (active). With `CCN(c1ccccc1)S(=O)(=O)c1ccc(OC)c(NC(=O)Cn2cnc3c2c(=O)n(C)c(=O)n3C)c1`, the activation was 18.8% (active). Then `Cc1ccccc1Nc1nnc(SCC(=O)c2cc3ccccc3o2)s1`, with 6.8% (inactive); and `Cc1ccccc1C1CC(=O)Oc2cc(O)ccc21` (stereo not given), with -1.84% (inactive); and `O=C1CCCC(=NNC(=O)c2cc3ccccc3cc2O)C1`, with 8.36% (inactive).

Turning to `O=C(Nc1ccc(F)cc1)OCCN1CCN(Cc2ccccc2)CCC1=O`, the activation was 5.99% (inactive).

As for `CC(=O)Nc1ccc(SCC(=O)NNC(=O)CN(C)S(=O)(=O)c2ccc(C)cc2)cc1`, the activation is 98% (active). The figure for `CCOc1c2ccc(C(=O)NCc3ccc(C)cc3)cc2nn1CCOC` is 0.03% (inactive); for `O=C(O)CSc1ncnc2scc(-c3ccc(Br)cc3)c12` it is 11.7% (active).
